In PMC11223151 (ACS Omega, 2024):
In brackets after ≈: the same amount, converted by molar mass.

Legend:
Type in all cases: cell-based
human lymphocytes = experiment: Comet assay
Procedure, shortened: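 Freshly isolated human lymphocytes from fresh blood were exposed to test compound at 40–0.078 μg/mL. Controls were 20% DMSO (positive) and normal saline (negative). Cells in low-melting agarose went onto slides precoated with normal-melting agarose, then cold lysis overnight, alkaline unwinding at pH >13, and electrophoresis for 30 min at 300 mA, 24 V. Slides were neutralised at pH 7.5 and ethidium bromide-stained. Tail length and head diameter were scored by fluorescence microscopy, damage index by formula, reported as mean ± SD of 3–5 experiments.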

MCF-7 cell line = experiment: MTT assay, anticancer activity on MCF-7 cell line; conditions: Homo sapiens, MCF7, 48 h
Vero cell line = experiment: MTT assay, cytotoxicity on Vero; conditions: Chlorocebus sabaeus, 48 h, read-out: IC50 Vero cell line

With `C[S+](C)[O-]` [20% DMSO, Dimethyl sulfoxide] the damage index (human lymphocytes; positive control, 20%) was 45, the fragmentation % (human lymphocytes; positive control, 20%) was 100% and the genetic damage index (human lymphocytes; positive control, 20%) was 1.8.
Compound `COc1cc(/C=C/C(=O)CC(=O)/C=C/c2ccc(O)c(OC)c2)ccc1O` [curcumin] has an IC50 (MCF-7 cell line; read-out: IC50 MCF7 cell line) of 11.5 µg/mL (≈ 31.1 µM), an inhibition at 40 µg/mL (MCF-7 cell line; read-out: percentage inhibition against MCF7 cell line) of 64% and an IC50 (Vero cell line) of 23.2 µg/mL (≈ 63 µM). The damage index (human lymphocytes; 0.078 μg/mL) was 0, the fragmentation % (human lymphocytes; 0.078 μg/mL) was 0% and the genetic damage index (human lymphocytes; 0.078 μg/mL) was 0. The “mean tail length n = 25” value (human lymphocytes; 0.078 μg/mL) was 0.36 ± 0.47, the damage index (human lymphocytes; 0.156 μg/mL) was 0 and the fragmentation % (human lymphocytes; 0.156 μg/mL) was 0%. For the same compound, the genetic damage index (human lymphocytes; 0.156 μg/mL) was 0, the “mean tail length n = 25” value (human lymphocytes; 0.156 μg/mL) was 0.46 ± 0.38 and the damage index (human lymphocytes; 0.3125 μg/mL) was 0. The fragmentation % (human lymphocytes; 0.3125 μg/mL) was 0%, the genetic damage index (human lymphocytes; 0.3125 μg/mL) was 0 and the “mean tail length n = 25” value (human lymphocytes; 0.3125 μg/mL) was 0.57 ± 0.22. The damage index (human lymphocytes; 0.625 μg/mL) was 0, the fragmentation % (human lymphocytes; 0.625 μg/mL) was 0% and the genetic damage index (human lymphocytes; 0.625 μg/mL) was 0. For the same compound, the “mean tail length n = 25” value (human lymphocytes; 0.625 μg/mL) was 0.54 ± 0.28, the damage index (human lymphocytes; 1.25 μg/mL) was 0 and the fragmentation % (human lymphocytes; 1.25 μg/mL) was 0%. For the same compound, the genetic damage index (human lymphocytes; 1.25 μg/mL) was 0, the “mean tail length n = 25” value (human lymphocytes; 1.25 μg/mL) was 0.68 ± 0.35 and the damage index (human lymphocytes; 2.5 μg/mL) was 0. The fragmentation % (human lymphocytes; 2.5 μg/mL) was 0%, the genetic damage index (human lymphocytes; 2.5 μg/mL) was 0 and the “mean tail length n = 25” value (human lymphocytes; 2.5 μg/mL) was 0.68 ± 0.74. For the same compound, the damage index (human lymphocytes; 5 μg/mL) was 0, the fragmentation % (human lymphocytes; 5 μg/mL) was 0% and the genetic damage index (human lymphocytes; 5 μg/mL) was 0. For the same compound, the “mean tail length n = 25” value (human lymphocytes; 5 μg/mL) was 1.14 ± 0.72, the damage index (human lymphocytes; 10 μg/mL) was 1 and the fragmentation % (human lymphocytes; 10 μg/mL) was 4%. For the same compound, the genetic damage index (human lymphocytes; 10 μg/mL) was 0.04, the “mean tail length n = 25” value (human lymphocytes; 10 μg/mL) was 1.28 ± 0.28 and the damage index (human lymphocytes; 20 μg/mL) was 2. The fragmentation % (human lymphocytes; 20 μg/mL) was 8%, the genetic damage index (human lymphocytes; 20 μg/mL) was 0.08 and the “mean tail length n = 25” value (human lymphocytes; 20 μg/mL) was 1.31 ± 0.74. It also gave a damage index (human lymphocytes; 40 μg/mL) of 3, a fragmentation % (human lymphocytes; 40 μg/mL) of 12% and a genetic damage index (human lymphocytes; 40 μg/mL) of 0.12. For the same compound, the “mean tail length n = 25” value (human lymphocytes; 40 μg/mL) was 1.86 ± 0.73.
